{"data": "Measured values from different studies", "observed": "cell growth or viability", "note": "pIC50: −log10 of the molar value."}
{"SMILES": "Cc1cc(=O)oc2cc(OCCCC[Se]C#N)ccc12", "cell line": "HeLa", "technique": "SRB", "measurement": "GI50", "value": "0.98 µM"}
{"SMILES": "COc1c(C)c2c(c(O)c1C/C=C(\\C)CCC(=O)O)C(=O)OC2", "cell line": "Hs-578T", "measurement": "pIC50", "value": 5.60}
{"SMILES": "COc1cccc2c1C(=O)c1c(O)c3c(c(O)c1C2=O)CC(O)(C(=O)CO)CC3OC1CC(NC(=O)OC2C=CCCCCC2)C(O)C(C)O1 (stereo not shown)", "cell line": "HeLa", "technique": "CCK-8", "time": "72 h", "measurement": "pIC50", "value": "< 5.00"}
{"SMILES": "O=[N+]([O-])c1ccc(NCCCCCCN=C=S)c2nonc12", "cell line": "HDFa", "technique": "MTT", "time": "24 h", "measurement": "pIC50", "value": 5.24}
{"SMILES": "O=C1[O][Pt]2([NH][C@@H]3CCCC[C@H]3[NH]2)[O]C1=O", "cell line": "SNU-449", "technique": "imaging", "time": "72 h", "measurement": "pIC50", "value": 4.89}
{"SMILES": "CC(C)C[C@H](NC(=O)[C@H](CC(C)C)NC(=O)[C@@H]1CCCN1C(=O)[C@H](C)NC(=O)[C@@H](NC(=O)[C@H](C)N)C(C)C)C(=O)N[C@@H](Cc1c[nH]cn1)C(=O)N[C@@H](CO)C(=O)N[C@H](C(=O)O)[C@@H](C)OP(=O)(O)O", "cell line": "HeLa", "technique": "MTT", "time": "72 h", "measurement": "pIC50", "value": 5.98}
{"SMILES": "N.N.[Cl][Pt][Cl]", "cell line": "SU-DHL-6", "technique": "ATP luminescence", "time": "72 h", "measurement": "pIC50", "value": 5.15}
{"SMILES": "Cc1c(Cl)c(=O)oc2cc(OCCCC[Se]C#N)ccc12", "cell line": "HeLa", "technique": "SRB", "measurement": "GI50", "value": "15 µM"}
{"SMILES": "O=C1c2ccccc2-c2c3c(cc4ccnc1c24)OCO3", "cell line": "HeLa", "technique": "MTT", "time": "75 h", "measurement": "pIC50", "value": 4.80}
{"SMILES": "CC(N)C(O)CCCCCCCCCCCCCCC(=O)CCCCCCCC(O)C(C)N (stereo not shown)", "cell line": "HeLa", "measurement": "pIC50", "value": 4.61}
{"SMILES": "O=[N+]([O-])c1ccc(NCCCCN=C=S)c2nonc12", "cell line": "HDFa", "technique": "MTT", "time": "24 h", "measurement": "pIC50", "value": 5.12}
{"SMILES": "COC(=O)c1cc(C(C)=NNc2nc(-c3ccc(S(=O)(=O)F)cc3)cs2)ccc1O", "cell line": "HSF", "technique": "MTT", "time": "96 h", "measurement": "pIC50", "value": 4.39}
{"SMILES": "CC[C@H](C)[C@H](NC(=O)[C@@H](N)CCC(=O)O)C(=O)N[C@@H](C)C(=O)N1CCC[C@H]1C(=O)N[C@H](C(=O)N[C@@H](CC(C)C)C(=O)N[C@@H](Cc1c[nH]cn1)C(=O)N[C@@H](CO)C(=O)N[C@H](C(=O)O)[C@@H](C)OP(=O)(O)O)C(C)C", "cell line": "HeLa", "technique": "MTT", "time": "72 h", "measurement": "pIC50", "value": 6.02}
